An excerpt weighted towards active compounds, which were near 1.2% of everything screened.
APOBEC3A inh = APOBEC3A ssDNA deaminase inhibitors, primary screen, selectivity assay for APOBEC3G inhibitor project, biochemical, FAM/TAMRA oligo cleavage fluorescence | inhibition, % at 20 µM | recombinant A3A, FAM/TAMRA ssDNA deamination fluorescence | 330,000 tested, 0.41% active | DNA dC->dU-editing enzyme APOBEC-3A (Homo sapiens), P31941;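 active means at least 40% inhibition at 20 µM here, with at most 30% in a related deaminase screen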;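 further: plate controls were A3A with DMSO for no effect and wells lacking A3A enzyme for full effect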
Target sequence (P31941 whole entry, looked up): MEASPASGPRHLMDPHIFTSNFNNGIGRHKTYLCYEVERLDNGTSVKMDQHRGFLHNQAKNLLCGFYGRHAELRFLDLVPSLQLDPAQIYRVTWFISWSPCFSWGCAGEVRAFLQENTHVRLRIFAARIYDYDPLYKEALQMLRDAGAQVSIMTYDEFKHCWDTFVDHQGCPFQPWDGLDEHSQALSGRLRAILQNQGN
A3G deaminase = APOBEC3G DNA deaminase inhibitors, primary screen, biochemical, fluorescence, single-stranded DNA substrate, uHTS | recombinant A3G, ssDNA deamination FAM/TAMRA fluorescence | DNA dC->dU-editing enzyme APOBEC-3G (Homo sapiens), Q9HC16 | 330,000 tested, 0.28% active | inhibition, % at 20 µM | AID 493012, 2011;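 active means inhibition of at least 40% at 20 µM, with no more than 30% in the related APOBEC3A deaminase screen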;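 further: plate controls were DMSO wells with A3G for no effect and wells lacking A3G enzyme for full effect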
ABHD5 PLIN5 PPI = ABHD5-PLIN5 interaction inhibitors, primary screen, cell lysate, split luciferase complementation, luminescence; AID 602281, 2012; Split G. princeps luciferase complementation, 4 h; inhibition, % at 4 µM; Perilipin-5 (Homo sapiens) + 1-acylglycerol-3-phosphate O-acyltransferase ABHD5 (Homo …; 360,000 tested, 0.78% active;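 active means inhibition above the mean inhibition across every tested compound plus 3 SD, cut at about 22% in these data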;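 further: 0% = DMSO only wells and the 100% control is not disclosed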
FN deposition inh = inhibitors of fibronectin matrix deposition, primary screen, AH1F cells, Alexa488-fibronectin fluorescence, plate reader. AH1F fibroblasts, overnight. inhibition, % at 12.6 µM. 350,000 tested, 0.086% active. AID 743247, 2014;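 active means mean inhibition across replicates of 30% or more, regardless of how many single replicates reach that level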;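 further: positive control wells lacked labelled fibronectin entirely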
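Material – AH1F fibroblast monolayer, labelled fibronectin deposition · Reagent – labelled fibronectin 24 nM · Timing – 1 h adhesion, overnight exposure · Measured by – fluorescence at 485 nm excitation, 525 nm emission · Read-out – inhibition of fibronectin deposition signal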
ABHD5 PLIN5 conf = ABHD5-PLIN5 interaction inhibitors, confirmation, biochemical, luminescence | shares compounds with ABHD5 PLIN5 PPI | inhibition, % at 4 µM | 2,200 tested, 67% active | AID 651612, 2012; in the data active means inhibition above about 23%;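 further: 0% = DMSO vehicle wells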
HNF4 counter = HNF4 dimerization inhibitors, counter-screen for ABHD5-PLIN5 interaction inhibitor project, biochemical, split-luciferase complementation, luminescence; shares compounds with ABHD5 PLIN5 PPI; inhibition, % at 4 µM; 2,200 tested, 77% active; AID 651674, 2012;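 active means mean inhibition across replicate wells exceeding the computed hit threshold, cut at about 13% in these data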;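 further: light from luciferase halves that rejoin when HNF4 fusion proteins dimerize; 0% = DMSO only wells and the 100% control is not given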
Target sequence (P41235 whole entry, looked up, the tested form may be a part): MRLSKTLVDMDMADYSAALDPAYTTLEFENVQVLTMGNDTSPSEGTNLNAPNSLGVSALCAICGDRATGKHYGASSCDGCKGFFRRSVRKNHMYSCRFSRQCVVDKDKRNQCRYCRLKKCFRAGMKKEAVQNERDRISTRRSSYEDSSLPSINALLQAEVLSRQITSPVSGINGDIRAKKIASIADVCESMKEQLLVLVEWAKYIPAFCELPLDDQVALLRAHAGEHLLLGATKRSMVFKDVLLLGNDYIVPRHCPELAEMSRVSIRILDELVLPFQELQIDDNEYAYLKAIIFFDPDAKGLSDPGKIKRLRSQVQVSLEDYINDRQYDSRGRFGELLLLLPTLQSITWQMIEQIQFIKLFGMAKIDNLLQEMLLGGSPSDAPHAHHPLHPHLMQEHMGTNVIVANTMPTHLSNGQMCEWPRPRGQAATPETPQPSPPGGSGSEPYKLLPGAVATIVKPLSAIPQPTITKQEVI
Starred values were filed as active, the others as inactive; . = no result shown.

SMILES | APOBEC3A inh | A3G deaminase | ABHD5 PLIN5 PPI | FN deposition inh | ABHD5 PLIN5 conf | HNF4 counter
COc1ccc(NC(=O)Nc2ccc3c(c2)C(=O)N([C@H](C)CO)C[C@@H](C)[C@H](CN(C)Cc2ccccc2)OCCCC[C@@H](C)O3)cc1 | . | . | . | 1.3 | . | .
Cc1ccc(S(=O)(=O)Nc2ccc3c(c2)C(=O)N([C@@H](C)CO)C[C@H](C)[C@@H](CN(C)C(=O)C2CCCCC2)OCCCC[C@H](C)O3)cc1 | . | . | . | -4.6 | . | .
COc1cccc(NC(=O)CN2C(=O)NC3(CCCc4ccccc43)C2=O)c1 (configuration not stated) | 7.7 | -4.4 | 91.8* | 0.9 | 4.1 | 1.9
Nc1ccccc1N=c1ssnc1Cl | . | . | -13.1 | . | . | .
CCc1noc(C)c1C(=O)N1CCN(S(=O)(=O)c2ccc(Cl)cc2)CC1 | -2.2 | -6.3 | 3.4 | . | . | .
O=C(/C=C/c1ccco1)N1CCN(S(=O)(=O)/C=C/c2ccccc2)CC1 | 3.3 | -8.6 | 28.8* | 2.8 | 24.1* | 46.1*
CCOC(=O)/C(=C\c1ccccc1)C(=O)c1cc(C(C)=O)c(Nc2ccccc2)s1 | -3.7 | -6.3 | 3.6 | . | . | .
O=C(O)CCc1nc(-c2ccccc2)c(-c2ccccc2)o1 | -2.4 | -6.8 | . | . | . | .
CC(C)NC(=O)N(C)C[C@H]1Oc2c(NC(=O)Cn3cnnn3)cccc2C(=O)N([C@H](C)CO)C[C@@H]1C | . | . | . | -7.2 | . | .
CCN1C(=O)N/C(=C/c2ccc(C)o2)C1=O | 1.7 | 2.7 | 42.1* | -4.5 | 26.7* | 88.6*
O=C(N[C@@H](Cc1ccccc1)C(=O)CCl)OCc1ccccc1 | 0.3 | 1.4 | 65.5* | 4.9 | 96.5* | 106.5*
C#CCOCCOCCOCCNc1nc(N2CCN(C(=O)CCCCCCCCCCNC(=O)Cn3cc(CCCCCN)nn3)CC2)nc(N2CCN(C(=O)CCCCCCCCCCNC(=O)Cn3cc(C[C@@H](C)O)nn3)CC2)n1 | -3.4 | -4.6 | 46.8* | . | 4.6 | -14.0
C[N+]1(CCC(=O)c2ccccc2)CCCCC1 | 64.7 | 33.9 | -1.6 | 2.8 | . | .
CCc1ccc(/C=C/C(=O)c2ccc(S(=O)(=O)N(C)C)cc2)cc1 | 0.6 | -1.4 | 41.4* | 7.3 | 92.0* | 83.3*
Nc1sccc1C(=O)NCc1ccccc1 | . | . | 35.9* | 7.3 | 13.9 | 49.0*
C=CCN(CC=C)Cc1c(O)ccc2c1oc(=O)c1ccccc12 | 0.3 | -9.6 | 68.0* | . | 14.3 | 16.7*
C[C@H](NC(=O)C[C@H]1C=C[C@H](NC(=O)C2CCC2)[C@@H](CO)O1)c1ccccc1 | . | . | . | -9.5 | . | .
Cc1ccc(S(=O)(=O)N2CCC(C(=O)Nc3nnc(-c4ccco4)s3)CC2)cc1 | 0.5 | 5.0 | 1.9 | . | . | .
CCc1nnc(NC(=O)C2CCN(C(=O)c3ccco3)CC2)s1 | -0.9 | -2.1 | 6.2 | -8.6 | . | .
C[C@H]1CN([C@@H](C)CO)S(=O)(=O)c2ccc(C#CC3CC3)cc2O[C@H]1CN(C)Cc1ccncc1 | . | . | . | 8.4 | . | .
CC(O)CC(=O)OC[C@]12CC[C@H]3[C@@](C)(CC[C@H]4C(C)(C)CCC[C@]34C)[C@@H]1CC(C1=CC(=O)OC1O)O2 (some centres not stated) | . | . | 79.6* | . | 97.1* | 71.4*
Cc1ccc2c(c1)sc[n+]2Cc1ccccc1 | -1.6 | -3.8 | 15.4 | . | . | .
NC(=O)c1cc2cc(Br)ccc2oc1=NCc1ccccc1 | 1.2 | -3.0 | 61.7* | . | 5.6 | 29.2*
CC(C)NC(=O)N(C)C[C@H]1OCCCC[C@H](C)Oc2ccc(NS(=O)(=O)c3cn(C)cn3)cc2C(=O)N([C@@H](C)CO)C[C@@H]1C | . | . | . | -1.5 | . | .
CC(=O)OCCNc1cc(Sc2nc3ccccc3[nH]2)c2nonc2c1[N+](=O)[O-] | . | . | 60.0* | 3.4 | 70.7* | 112.1*
SMILES | APOBEC3A inh | A3G deaminase | ABHD5 PLIN5 PPI | FN deposition inh | ABHD5 PLIN5 conf | HNF4 counter
O=C(C[C@H]1CC[C@@H]2[C@H](COC[C@H](O)CN2S(=O)(=O)c2ccc(Cl)cc2)O1)NCCN1CCCC1 | . | . | . | -2.2 | . | .
CC(C)CC#Cc1cnc2c(c1)C(=O)N([C@@H](C)CO)C[C@H](C)[C@@H](CN(C)C(=O)CCN1CCCCC1)O2 | . | . | . | -1.9 | . | .
C[C@@H]1CN([C@@H](C)CO)C(=O)c2cc(NS(=O)(=O)c3ccc(Cl)cc3)ccc2O[C@@H](C)CCCCO[C@@H]1CN(C)Cc1ccncc1 | . | . | . | 3.9 | . | .
N#C/C(=C\c1ccc(N2CCOCC2)o1)c1ccccc1 | 0.7 | 27.9 | 75.6* | . | 37.0* | 101.4*
COc1ccc(OC)c2sc(Cl)nc12 | -7.0 | 2.9 | 109.4* | -5.2 | 2.9 | 1.5
Cc1cccc(NC(=O)CNC(=O)CSc2ncccn2)c1C | 2.2 | 13.7 | 3.4 | -2.5 | . | .
Cc1ccc(C(C[N+](=O)[O-])c2c(N)n(C)c(=O)n(C)c2=O)cc1 (configuration not stated) | -2.0 | -2.2 | 31.9* | 3.6 | 35.7* | 43.9*
CCc1nc(OCc2ccco2)c2sc3nc4c(cc3c2n1)COC(C)(C)C4 | 0.3 | -5.4 | 32.7* | . | 47.0* | 73.6*
CCOC(=O)C(NC(=O)c1ccccc1Cl)(Nc1sc2c(c1C(N)=O)CCC2)C(F)(F)F (configuration not stated) | . | . | 23.5* | -12.8 | 22.8* | 26.5*
CCCC(=O)Nc1ccc2c(c1)C(=O)N(C)C[C@H](OC)[C@@H](C)CN(C(=O)c1ccncc1)[C@@H](C)CO2 | . | . | . | 10.4 | . | .
Cc1cc(Br)cn2c(Cc3cccc(Cl)c3)c(-c3ccco3)nc12 | . | . | 28.0* | -9.6 | 28.5* | 40.0*
CC(=O)Oc1c(Cl)cc(N(C(C)=O)S(=O)(=O)c2ccccc2)c2ccccc12 | -2.0 | 0.7 | 57.9* | 9.8 | 48.5* | 14.8*
CCc1sc(C(C2C(=O)CC(C)(C)CC2=O)C2C(=O)CC(C)(C)CC2=O)cc1[N+](=O)[O-] | 5.9 | 12.7 | 52.3* | -11.5 | 101.5* | 98.0*
O=C(C[C@H]1CC[C@H]2[C@@H](COC[C@H](O)CN2Cc2cc(F)cc(F)c2)O1)NC1CCC1 | . | . | . | 6.2 | . | .
COc1ccc2c(c1)/C(=C/c1cc(OC)c(OC)c(OC)c1)C(=O)N2 | . | . | 36.1* | 11.4 | 49.4* | 43.6*
CC(C)(C)NC(=O)C(C1CC1)n1c(=O)c(-c2ccco2)nc2ccccc21 (configuration not stated) | . | . | 50.9* | -4.7 | 73.0* | 22.9*
O=C1NC(=Nc2ccccc2)S/C1=C\c1cccs1 | -3.6 | -8.3 | -1.1 | -9.6 | . | .
Cc1ccc2c(c1C)-c1c(ccc(C)c1C)C(=O)C2=O | . | . | 51.7* | 8.8 | 42.8* | 68.5*
CN(C)c1ccc(NC(=O)CSc2nnc(-c3ccco3)c(-c3ccco3)n2)cc1 | 10.5 | 19.1 | -5.4 | 16.4 | . | .
CCOC(=O)c1c(C)oc2c1c(CN1CCN(C(=O)OCC)CC1)c(O)c1ccccc12 | 0.1 | -4.1 | -20.0 | 4.0 | . | .
CNC[C@@H]1Oc2ccc(NC(=O)NC(C)C)cc2C(=O)N(C)C[C@@H]1C | . | . | . | -4.1 | . | .
CC1(C(=O)Nc2cnc3ccccc3c2)CCN1Cc1ccc(-c2ccccc2)o1 (configuration not stated) | . | . | 65.0* | -6.8 | 46.5* | 69.7*
O=C(/C=C/c1c(F)cccc1Cl)c1ccc(F)cc1 | -1.6 | -5.2 | 31.3* | . | 94.8* | 90.9*

Assay outcomes as filed in PubChem.
